Consider one molecule from ChEMBL document CHEMBL1255317, “Attenuated vancomycin bactericidal activity against Staphylococcus aureus hemB mutants expressing the small-colony-variant phenotype” (2008).

Each structure is given as a SMILES string.

Test [1] relates to Staphylococcus aureus. As to the kind of experiment: Antimicrobial activity against methicillin resistant Staphylococcus aureus COL assessed as bacterial killing by time kill study. The test is classed as functional, organism-based.
Test [2] concerns Staphylococcus aureus. As to the kind of experiment: Antimicrobial activity against methicillin resistant Staphylococcus aureus Newman assessed as bacterial killing by time kill study. The test is classed as functional, organism-based.
Test [3] deals with Staphylococcus aureus. As to the kind of experiment: Antimicrobial activity against methicillin resistant Staphylococcus aureus isolate A20780 I isolated from persistent bacterial infection patient assessed as bacterial killing by time kill study. Type of test: functional, organism-based.
Test [4] relates to Staphylococcus aureus. As to the kind of experiment: Antimicrobial activity against methicillin resistant Staphylococcus aureus COL assessed as bacterial killing at 64 times MIC after 24 hrs by time kill study relative to baseline. The test is classed as functional. A digest of the protocol:
(§1)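 Time-kill in Ca/Mg-supplemented BHI. A 0.5 McFarland saline suspension was diluted to about 10^7 CFU/ml with vancomycin in 10-ml cultures, shaken at 35°C. Counts at 0, 1, 2, 4, 6 and 24 h by spiral plating on BHI agar, incubated 24 h at 35°C (48 h for Ia48 and III33). Drug-free growth controls were run. Value is the 24-h log10 CFU/ml change from baseline; runs were duplicate to quadruplicate.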

Test [5] deals with Staphylococcus aureus. The test can be described thus: Antimicrobial activity against methicillin resistant Staphylococcus aureus Newman assessed as bacterial killing at 64 times MIC after 24 hrs by time kill study relative to baseline. The test is classed as functional. In outline:
as §1

In test [6] the test system is Staphylococcus aureus. As to the kind of experiment: Antimicrobial activity against methicillin resistant Staphylococcus aureus isolate A20780 I isolated from persistent bacterial infection patient assessed as bacterial killing at 64 times MIC after 24 hrs by time kill study. The test is classed as functional. A digest of the protocol:
as §1

The test system of test [7] is Staphylococcus aureus. As to the kind of experiment: Antimicrobial activity against methicillin resistant Staphylococcus aureus isolate A20780 II with hemin auxotrophism and expressing small-colony-variant phenotype isolated from persistent bacterial infection patient assessed as bacterial killing at 64 times MIC after 24 hrs by time kill study. Type of test: functional. In outline: as §1

In test [8] the test system is Staphylococcus aureus. As to the kind of experiment: Antimicrobial activity against methicillin resistant Staphylococcus aureus Ia48 containing hemB mutation (hemB::ermB) expressing small-colony-variant phenotype assessed as bacterial killing at 64 times MIC after 24 hrs by time kill study. Type of test: functional. In outline:
as §1

For test [9], the system named is Staphylococcus aureus. The test can be described thus: Antimicrobial activity against methicillin resistant Staphylococcus aureus III33 containing hemB mutation (hemB::ermB) expressing small-colony-variant phenotype assessed as bacterial killing at 64 times MIC after 24 hrs by time kill study. Type of test: functional. A digest of the protocol: as §1

On to `CN[C@H](CC(C)C)C(=O)N[C@H]1C(=O)N[C@@H](CC(N)=O)C(=O)N[C@H]2C(=O)N[C@H]3C(=O)N[C@H](C(=O)N[C@H](C(=O)O)c4cc(O)cc(O)c4-c4cc3ccc4O)[C@H](O)c3ccc(c(Cl)c3)Oc3cc2cc(c3O[C@@H]2O[C@H](CO)[C@@H](O)[C@H](O)[C@H]2O[C@H]2C[C@](C)(N)[C@H](O)[C@H](C)O2)Oc2ccc(cc2Cl)[C@H]1O` [VANCOMYCIN], for which the Activity entry in [1], in [2] and in test [3] was “Dose-dependent effect” each time. Besides, the log10CFU/ml in test [4] is recorded as 3.99; in [5], 4.81; in [6], 2.39; in test [7] it was 1.78; in test [8], 1.4; in [9] it was 1.88.
